# The list is not random: actives were taken first. Their share in the collection is about 3.2%.
# Cneo AK release – Cryptococcus neoformans lysis via adenylate kinase release; C. neoformans lysis, adenylate kinase release luminescence, 4 h; normalised: neutral wells 0, clomiphene wells 100; hit rate 0.2% among 360,000; lysis activity, % at 15 µM;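 active = mean lysis activity across replicates of at least 80%, whatever share of replicates individually reach that level; inactive = mean lysis activity below 80%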
#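 Material – log-phase Cryptococcus neoformans yeast cells · Input – 5 × 10^6 yeast cells/mL · Medium – fresh YPD growth medium · Doses – single compound concentration per well · Timing – static 4 h at 37 °C with compound, 1 h detection · Detection – adenylate kinase release luminescence · Read-out – signal increase indicating cell lysis · Control set – Clomiphene as positive lysis control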
# PfHsp90 set2 – inhibits growth of yeast expressing Plasmodium falciparum Hsp90; inhibition, % at 9.4 µM; S. cerevisiae expressing PfHsp90, BacTiter-Glo ATP, 48 h; yeast lacking PDR1 and PDR3 efflux regulators; AID 504621; hit rate 0.32% among 310,000;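 active = every replicate shows inhibition above about 80%, whatever the replicate mean, limit read from the data; inconclusive = mean inhibition reaches the set limit but some replicate falls short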;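 also: 0% = DMSO neutral controls and 100% = 20 µM radicicol positive controls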
# S100A4 MyoIIA – S100A4-myosin IIA interaction inhibition; P26447; S100A4/TAMRA-MyoIIA peptide fluorescence polarization; inhibition, % at 10.7 µM; hit rate 0.14% among 360,000; AID 652163;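 active = mean inhibition of at least 70% across replicates, with every replicate also reaching that level; inconclusive = mean inhibition reaches 70% but some replicates fall short; inactive = mean inhibition below 70%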
# Target sequence (P26447 whole entry, looked up): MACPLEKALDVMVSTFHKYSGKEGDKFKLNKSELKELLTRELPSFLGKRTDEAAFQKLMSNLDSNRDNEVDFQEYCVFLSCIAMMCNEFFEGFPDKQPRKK
#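 assay system = human S100A4 monomer with TAMRA-labelled myosin IIA peptide | also added = labelled myosin peptide probe, 5 nM | incubation = 5 min between mix addition and reading | control set = DMSO and TFP controls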
# Ecoli rRNA inh – selective bacterial rRNA inhibition in E. coli | E. coli WT GFP vs humanized-ribosome RFP mutants, fluorescence, 24 h; stronger effect = lower value; DMSO median 0, no signal -100 | AID 720706 | GFP signal change (wild-type ribosome), % (no concentration beside the values) | hit rate 1.6% among 350,000;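 active = significant combined selectivity score with lowered wild-type GFP, culture density cut under 30%, mutant RFP and density less affected; inactive = any of these conditions unmet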
# MLL AF4-AF9 inh – MLL-AF4/AF9 protein interaction inhibition | AlphaScreen, biotin-AF4 peptide binding to FLAG-AF9 | inhibition, % at 10 µM | hit rate 0.47% among 350,000 | AID 651704;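 active = every replicate reaching a set inhibition limit, whatever the replicate mean, cut at about 25% in these data; inconclusive = mean inhibition reaches that limit but some replicates miss it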;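 also: 0% = plate neutral control median and 100% = total signal loss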
# Target sequence (P42568 whole entry, looked up): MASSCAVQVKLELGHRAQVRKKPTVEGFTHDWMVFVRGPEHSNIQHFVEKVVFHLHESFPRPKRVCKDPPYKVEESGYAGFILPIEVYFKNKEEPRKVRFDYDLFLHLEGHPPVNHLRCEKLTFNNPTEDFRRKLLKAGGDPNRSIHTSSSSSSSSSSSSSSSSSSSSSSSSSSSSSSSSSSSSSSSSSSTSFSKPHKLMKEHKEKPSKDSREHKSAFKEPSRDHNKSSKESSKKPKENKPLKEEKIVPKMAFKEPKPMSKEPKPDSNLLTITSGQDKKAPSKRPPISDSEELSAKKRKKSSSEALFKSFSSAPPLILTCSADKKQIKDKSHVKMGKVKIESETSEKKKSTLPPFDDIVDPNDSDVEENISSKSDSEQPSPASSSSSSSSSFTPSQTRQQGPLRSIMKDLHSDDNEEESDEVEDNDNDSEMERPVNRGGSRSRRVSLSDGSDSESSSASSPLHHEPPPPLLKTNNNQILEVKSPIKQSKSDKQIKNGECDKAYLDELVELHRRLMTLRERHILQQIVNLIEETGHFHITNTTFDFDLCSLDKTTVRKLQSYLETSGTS
# DENV2 CPE – DENV2-induced cell death inhibition; DENV2-infected cells, cytopathic effect rescue, plate reader; hit rate 1.7% among 350,000; CPE inhibition, % at 9.99 µM; AID 651640; in the data active = CPE inhibition above about 20%, passing the limit was not always enough; inconclusive = no clear call, values can overlap the other calls; tested in BHK-21 cells;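 also: 0% = median of neutral control wells and 100% = median of positive control wells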
# * = called active by the depositor; ? = inconclusive; . = not tested or not shown; ! = a repeat was not active.
SMILES,Cneo AK release,PfHsp90 set2,S100A4 MyoIIA,Ecoli rRNA inh,MLL AF4-AF9 inh,DENV2 CPE
C(=N\Nc1nc2ccccc2[nH]1)/C1CCCCC1,.,-35.9,-0.4,-6.4,25.7*,4.7
CC(=O)N1c2c(cc(Br)cc2S(=O)(=O)N2CCOCC2)CC1C (configuration not stated),0.1,10.8,.,.,.,.
C[C@H](CO)N1C[C@H](C)[C@@H](CN(C)C(=O)Nc2ccccc2)Oc2c(NC(=O)Nc3ccc(F)cc3)cccc2C1=O,-1.7,.,4.4,-0.3,1.8,19.2
Cc1[nH]c(=O)[nH]c1C(=O)CCCCC(=O)O,-1.1,.,1.8,9.3,73.4*,-4.7
O=C(NC[C@H]1N[C@H](CO)[C@@H]1c1ccc(C2=CCCCC2)cc1)c1cccc(F)c1,2.4,.,6.0,-62.7,11.5,9.5
NC(=O)CC(NC(=O)c1ccccc1)c1ccc(NCCc2cccc(F)c2)c([N+](=O)[O-])c1 (configuration not stated),4.4,11.3,-16.0,14.3,-3.4,39.1*
O=C(NCC1CC1)[C@@H]1[C@@H](CO)[C@@H]2Cn3c(ccc(-c4ccccc4)c3=O)[C@H]1N2CC1CC1,54.1,.,-1.4,-3.3,-0.4,-1.1
CN1CCCCN2[C@@H](CO)[C@H](c3ccc(Br)cc3)[C@@H]2C1,0.1,.,-7.7,7.1,-4.4,-9.7
COc1ccc([C@@H]2CC=C(C(=O)O)[C@H](c3ccccc3F)N2S(=O)(=O)c2ccc(C)cc2)cc1OC,3.2,-18.0,-5.6,-5.1,2.9,35.6*
COc1ccc2c3c([nH]c2c1)[C@H](CO)N(C(=O)CN(C)C)CC31CCN(Cc2ccccc2Cl)CC1,.,.,5.3,1.5,27.5*,7.7
O=C(O)CCCCCN1C(=O)/C(=C\c2cn(-c3ccccc3)nc2-c2cccs2)SC1=S,4.0,-11.7,1.9,7.5,-3.2,59.6*
Oc1ccc(/C=C/c2cc(O)cc(O)c2)cc1,-2.7,14.5,0.2,.,2.3,?
O=C(CSc1ccccn1)N/N=C/c1cc([N+](=O)[O-])ccc1O,.,3.6,-4.7,-19.4*,2.7,.
COc1ccc2c3c([nH]c2c1)[C@@H](CO)N(C(=O)c1ccccn1)CC31CN(C(=O)C2CCCCC2)C1,.,.,.,-1.1,.,.
CO[C@H]1CN(C)C(=O)c2ccc(NS(=O)(=O)c3cccc(F)c3)cc2OC[C@H](C)N(C(=O)Cc2cccnc2)C[C@H]1C,0.2,.,2.0,-0.9,-2.1,22.5*
Cc1ccccc1-c1ccc([C@@H]2[C@H]3CN(C(=O)Cc4ccccn4)CC(=O)N3[C@H]2CO)cc1,.,.,-6.3,0.8,-1.8,-3.9
COc1ccc2c3c([nH]c2c1)[C@@H](CO)N(C(C)=O)CC31CN(Cc2ccccc2Cl)C1,.,.,-8.8,-23.2,28.9*,15.0
CCCNC(=O)Nc1ccc2c(c1)C(=O)N(C)C[C@@H](OC)[C@H](C)CN(C)[C@@H](C)CO2,-5.5,.,-31.5,1.6,1.1,-1.2
CC(=O)N1[C@H](CO)[C@@H]2c3ccccc3N(S(=O)(=O)c3cccc(C)c3)C[C@@H]21,-1.0,.,6.5,-1.8,-1.4,14.5
C[C@@H]1CN([C@H](C)CO)C(=O)c2cccc(NC(=O)c3ccc(-c4nccs4)cc3)c2O[C@@H]1CN(C)Cc1ccc(-c2ccccc2)cc1,-1.1,.,-27.1,1.7,4.0,-4.0
C[C@@H]1CN([C@H](C)CO)C(=O)c2cccc(NC(=O)c3cnccn3)c2O[C@H]1CN(C)C(=O)Nc1cccc2ccccc12,-1.9,.,44.6,0.6,-1.2,-5.0
COCC(=O)Nc1ccc2c(c1)C(=O)N(C)C[C@H](OC)[C@H](C)CN(C(=O)CC1CC1)[C@H](C)CO2,-0.3,.,8.8,2.0,-4.6,42.5*
Cc1noc(C)c1S(=O)(=O)Nc1ccc2c(c1)CC(=O)N([C@@H](C)CO)C[C@H](C)[C@H](CN(C)S(=O)(=O)c1cccs1)O2,0.6,.,15.2,2.0,-1.1,-3.5
Cc1ccc(-c2cnc3c(c2)C(=O)N([C@@H](C)CO)C[C@H](C)[C@@H](CN(C)CC2CCOCC2)O3)cc1,-4.6,.,-0.8,2.0,0.3,-3.6
CC(C)c1ccc(Nc2c([N+](=O)[O-])c(=O)n(C)c3ccccc23)cc1,-7.2,13.9,1.0,-8.0,0.6,1.9
SMILES,Cneo AK release,PfHsp90 set2,S100A4 MyoIIA,Ecoli rRNA inh,MLL AF4-AF9 inh,DENV2 CPE
O=C(c1cccc(Oc2ccc([N+](=O)[O-])cc2)c1)N1CCOCC1,1.8,-4.3,-1.4,-0.3,0.7,96.8*
CCCCc1c(-c2ccccc2OC)ncn1CCc1ccccc1OC,.,.,2.1,-62.9,18.8,-5.7
O=C(Nc1nnc(-c2ccc(F)cc2)o1)c1cc(Cl)sc1Cl,.,80.0*,.,.,.,.
Cc1ccc(-c2ccccc2[C@@H]2[C@H](C#N)N(C(=O)Cc3cccnc3)[C@H]2CO)cc1,.,.,8.3,-6.6,0.1,25.6*
C[C@@H]1CN([C@H](C)CO)C(=O)c2cc(C3=CCCCC3)cnc2O[C@H]1CN(C)C(=O)C1CCOCC1,-2.5,.,9.6,5.4,-1.3,-3.7
COc1ccc(S(=O)(=O)Nc2cccc3c2O[C@@H](CN(C)CC2CCCCC2)[C@H](C)CN([C@H](C)CO)C3=O)cc1,.,.,.,0.9,.,.
COCC#Cc1ccc([C@@H]2[C@H]3CN(Cc4ccccc4F)CCCCN3[C@H]2CO)cc1,-0.9,.,-15.8,4.6,3.0,46.8*
C[C@@H]1CN([C@@H](C)CO)C(=O)c2cc(NC(=O)Cc3ccccc3)ccc2O[C@@H](C)CCCCO[C@@H]1CN(C)S(=O)(=O)c1ccc(Cl)cc1,4.7,.,-5.3,1.0,-1.2,4.0
CCCNC(=O)C[C@H]1CC[C@@H]2[C@H](COc3ccc(NC(=O)c4ccccc4)cc3C(=O)N2C)O1,-2.3,.,3.8,-0.8,-0.1,4.5
O=C(C[C@H]1C=C[C@H](NS(=O)(=O)c2ccccc2)[C@H](CO)O1)N1CCC(Cc2ccccc2)CC1,.,.,-10.2,-2.4,0.3,96.3*
Cn1cnc(CCNC(=O)C[C@H]2CC[C@@H]3[C@H](COC[C@H](O)CN3C(=O)Nc3ccc(Cl)cc3)O2)c1,-4.9,.,-12.9,-21.4*,-1.2,-6.4
C=CCn1c(O)c(N=Nc2ccccc2O)c2ccccc21,-0.2,195.1*,-4.1,4.1,-0.4,-0.7
CC(=O)c1cccc(N=c2scc(-c3ccc(S(=O)(=O)N4CCOCC4)cc3)n2CCO)c1,.,9.5,-2.4,-13.9,17.0,0.9
COc1ccc(CN(C)C[C@H]2Oc3ccc(NS(=O)(=O)c4cn(C)cn4)cc3C(=O)N([C@@H](C)CO)C[C@@H]2C)cc1,-1.5,.,-1.9,4.7,-3.5,7.2
CCCNC(=O)N[C@H]1CC[C@@H](CCn2cc(-c3cccc(F)c3)nn2)O[C@@H]1CO,-10.6,.,11.1,1.2,-0.6,-1.7
COCC(=O)N1CCCCN2[C@H](C1)[C@@H](c1ccc(C#Cc3ccccc3)cc1)[C@@H]2CO,-7.7,.,-18.3,-58.0,-6.3,27.9*
Cc1ccccc1Oc1ccc(-c2nc(N)nc(N)n2)cc1,-0.5,-9.1,.,.,.,.
